Experiment [1] deals with human T-lymphocyte cells (Molt4/C8). Description: Cytostatic assay, inhibition of tumor cell proliferation. The note with it: Molt4/C8, read-out: IC50 (50% inhibitory concentration, tumor cell proliferation). The experiment is classed as cell-based.
For experiment [2], the target named is T1, human recombinant thymidine phosphorylase (Homo sapiens, UniProt P19971).
T1 sequence (P19971 11-482): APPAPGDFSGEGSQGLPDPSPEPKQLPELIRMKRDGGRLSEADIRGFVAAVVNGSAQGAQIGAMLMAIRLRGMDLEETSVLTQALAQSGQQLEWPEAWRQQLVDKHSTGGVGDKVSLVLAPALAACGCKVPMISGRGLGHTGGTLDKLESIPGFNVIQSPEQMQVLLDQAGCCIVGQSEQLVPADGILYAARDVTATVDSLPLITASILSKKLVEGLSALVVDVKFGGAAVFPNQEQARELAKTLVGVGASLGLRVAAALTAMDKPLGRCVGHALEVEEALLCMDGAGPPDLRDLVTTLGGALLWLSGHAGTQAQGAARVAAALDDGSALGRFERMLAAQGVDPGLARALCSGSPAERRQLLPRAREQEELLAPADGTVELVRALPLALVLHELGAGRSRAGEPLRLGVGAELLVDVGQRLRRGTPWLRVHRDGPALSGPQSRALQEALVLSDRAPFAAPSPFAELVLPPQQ
Nature of the experiment: Thymidine phosphorylase assay, conversion to the free base. The experiment is classed as biochemical. The note with it: purified recombinant enzyme, 100 μM substrate, 20, 40 and 60 min; data not shown. An outline of the steps: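 Aliquots taken at 20, 40 and 60 min and heat-inactivated at 95 °C for 3 min. Free base quantified by RP-8 HPLC with phosphate/heptane sulfonate (pH 3.2) to acetonitrile gradient; UV detection at 267 nm.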

For experiment [3], the target named is uridine phosphorylase type 1 (Homo sapiens, UniProt Q16831). Description: Uridine phosphorylase assay, conversion to the free base. Type of experiment: biochemical. The note with it: purified recombinant enzyme, 100 μM substrate, 20, 40 and 60 min; data not shown. An outline of the steps:
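Samples taken at 20, 40 and 60 min and heated at 95 °C for 3 min. Nucleoside and free base separated on RP-8 HPLC with phosphate/heptane sulfonate (pH 3.2) to acetonitrile gradient; UV detection at 267 nm.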

This note sets out measurements from publication PMC7112006 (Bioorganic Chemistry, 2010).

The structures appear in SMILES notation.

Sequence of uridine phosphorylase type 1 (Q16831 whole entry): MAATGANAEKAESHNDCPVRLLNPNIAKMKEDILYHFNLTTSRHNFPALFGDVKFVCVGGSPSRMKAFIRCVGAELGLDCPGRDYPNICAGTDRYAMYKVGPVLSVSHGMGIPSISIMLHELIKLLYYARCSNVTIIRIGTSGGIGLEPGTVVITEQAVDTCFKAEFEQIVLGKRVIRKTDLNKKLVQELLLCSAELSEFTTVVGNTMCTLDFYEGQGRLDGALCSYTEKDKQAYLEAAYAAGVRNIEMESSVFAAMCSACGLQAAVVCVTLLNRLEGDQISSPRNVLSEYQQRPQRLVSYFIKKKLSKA

Consider `Nc1ccn([C@@H]2O[C@H](CO)[C@@H](O)[C@H](F)[C@H]2O)c(=O)n1` [3f, 1-(3-Deoxy-3-fluoro-β-D-glucopyranosyl)cytosine], for which the IC50 in experiment [1] came out at 163 ± 21 µM.
Same read-out and setting: for `Nc1ncnc2c1ncn2[C@@H]1O[C@H](CO)[C@@H](O)[C@H](F)[C@H]1O` [3g, 9-(3-Deoxy-3-fluoro-β-D-glucopyranosyl)adenine] the value was 183 ± 24 µM.
Consider `Cc1cn([C@H]2C[C@H](O)[C@@H](CO)O2)c(=O)[nH]c1=O` [thymidine], for which the “hydrolysis to the free pyrimidine base by thymidine phosphorylase (TPase)” value in experiment [2] was “readily converted”.
Regarding `O=c1ccn([C@@H]2O[C@H](CO)[C@@H](O)[C@H]2O)c(=O)[nH]1` [uridine], the “hydrolysis to the free pyrimidine base by uridine phosphorylase type I (UPase)” value in experiment [3] was “readily converted”.
